pIC50: −log10 of the molar value.
Target: T1, NADP-dependent malic enzyme (Homo sapiens, UniProt P48163)
T1 sequence (P48163 whole entry): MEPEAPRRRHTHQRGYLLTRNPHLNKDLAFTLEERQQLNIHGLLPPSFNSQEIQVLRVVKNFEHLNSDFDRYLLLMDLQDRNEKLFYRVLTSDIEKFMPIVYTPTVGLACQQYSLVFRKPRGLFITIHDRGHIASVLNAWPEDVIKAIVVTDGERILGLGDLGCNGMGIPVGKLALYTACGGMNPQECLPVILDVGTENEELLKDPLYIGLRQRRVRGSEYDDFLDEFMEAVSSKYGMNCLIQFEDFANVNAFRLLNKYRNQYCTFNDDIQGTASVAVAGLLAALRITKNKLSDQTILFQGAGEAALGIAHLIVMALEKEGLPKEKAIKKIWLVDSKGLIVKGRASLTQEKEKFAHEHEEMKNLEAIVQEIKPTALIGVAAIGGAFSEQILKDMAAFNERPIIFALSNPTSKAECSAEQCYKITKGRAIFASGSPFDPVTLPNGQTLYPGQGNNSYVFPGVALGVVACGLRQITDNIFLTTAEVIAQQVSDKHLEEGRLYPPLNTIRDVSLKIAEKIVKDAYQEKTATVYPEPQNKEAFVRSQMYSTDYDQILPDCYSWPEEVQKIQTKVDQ
Test: Inhibitory activity against cytosolic malic enzyme
How it was run: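 Coupled endpoint assay. Enzyme pre-incubated with compound 45 min at room temperature in 85 mM Tris pH 7.5 containing 2 mM malic acid and 5 mM MnCl2. Reaction started with 124 µM NADP, run 30 min at room temperature, stopped with 0.5 M EDTA. NADPH formed read via MTS/PMS reduction to formazan, absorbance at 492 nm.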

pIC50 | SMILES
< 4.70 | COc1ccc(N2CCN(c3cc(O)n(-c4cccc(Cl)c4Cl)c3O)CC2)cc1 [1-(2,3-dichlorophenyl)-3-(4-(4-methoxyphenyl)piperazin-1-yl)pyrrolidine-2,5-dione]
< 4.70 | COc1ccc(N2CCN(c3cc(O)n(-c4ccccc4)c3O)CC2)cc1 [3-(4-(4-methoxyphenyl)piperazin-1-yl)-1-phenylpyrrolidine-2,5-dione]

From BindingDB's records for doi:10.1016/j.bmcl.2005.10.065 (Cytrx Laboratories, 2005)
